Values after ≈ are worked out from the molar mass of the structure shown. Active and inactive are the calls of the source. The calls are words filed in the database; no cut-off is given here.
Key:
[1] = system: Streptococcus pneumoniae; assay: Antibacterial activity against Streptococcus pneumoniae OC6755 harboring gyrA S81F and parC S79Y mutant gene by agar dilution method; format: functional
In short: (§1)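 MICs for the resistance-selection studies were determined by CLSI agar dilution on Mueller-Hinton medium. For S. pneumoniae the medium was supplemented with 5% lysed horse blood. For MRSA fluctuation-assay strains an arithmetic agar dilution scheme was used for a more precise MIC.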

[2] = system: Streptococcus pneumoniae; assay: Antibacterial activity against Streptococcus pneumoniae OC7452 harboring parC S79Y mutant gene by agar dilution method; format: functional; in short: as §1
[3] = system: Staphylococcus aureus; assay: Antibacterial activity against methicillin-resistant Staphylococcus aureus isolate OC4222 harboring gyrA S84L and parC S80F mutant gene by broth microdilution method; format: functional
In short: (§2)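 CLSI M07-A7 broth microdilution MIC. Medium was cation-adjusted Mueller-Hinton broth. For S. pneumoniae it was Mueller-Hinton supplemented with 5% lysed horse blood. CLSI quality-control strains were included as appropriate.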

[4] = system: Streptococcus pneumoniae; assay: Antibacterial activity against Streptococcus pneumoniae isolate OC7348 assessed as log reduction in bacterial growth at 4 times MIC measured at 24 hrs by time-kill assay; format: functional
In short: (§3)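 Drug was diluted from 50× stocks made in water or acidified water. Samples were taken at 6 and 24 h and serially diluted onto TSA-5% sheep blood plates. Plates were incubated 20–24 h at 37°C in 5% CO2 before counting CFU. Log10 titer change is given relative to the starting inoculum.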

[5] = Dissociation constant, pKa of the compound; format: physicochemical
[6] = system: Streptococcus pneumoniae; assay: Antibacterial activity against Streptococcus pneumoniae isolate OC6790 by broth microdilution method; format: functional; in short: as §2
[7] = system: Citrobacter freundii; assay: Antibacterial activity against Citrobacter freundii by broth microdilution method; format: functional
In short: (§4)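 MICs by CLSI M07-A7 broth microdilution in cation-adjusted Mueller-Hinton medium. For S. pneumoniae the medium was supplemented with 5% lysed horse blood. CLSI quality control strains were run alongside as appropriate.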

[8] = system: Providencia stuartii; assay: Ratio of Moxifloxacin MIC90 to compound MIC90 for Providencia stuartii; format: functional
[9] = system: Streptococcus pneumoniae; assay: Antibacterial activity against Streptococcus pneumoniae isolate OC6585 assessed as log reduction in bacterial growth at 2 times MIC measured at 6 hrs by time-kill assay; format: functional; in short: as §3
[10] = system: Staphylococcus aureus; assay: Antibacterial activity against methicillin-resistant Staphylococcus aureus isolate OC2838 by broth microdilution method; format: functional; in short: as §2
[11] = system: Enterococcus faecalis; assay: Antibacterial activity against Enterococcus faecalis ATCC 29212 by broth microdilution method; format: functional; in short: as §4
[12] = system: Staphylococcus aureus; assay: Antibacterial activity against methicillin-resistant Staphylococcus aureus isolate OC11150 harboring gyrA S84L and parC S80Y mutant gene by agar dilution method; format: functional; in short: as §1
[13] = system: Streptococcus pneumoniae; assay: Antibacterial activity against Streptococcus pneumoniae isolate OC7348 assessed as log reduction in bacterial growth at 2 times MIC measured at 24 hrs by time-kill assay; format: functional; in short: as §3
[14] = system: Klebsiella pneumoniae; assay: Antibacterial activity against Klebsiella pneumoniae by broth microdilution method; format: functional; in short: as §4
[15] = system: Staphylococcus aureus; assay: Antibacterial activity against methicillin-, ciprofloxacin-resistant Staphylococcus aureus by broth microdilution method; format: functional; in short: as §2
[16] = system: Streptococcus pneumoniae; assay: Ratio of Levofloxacin MIC90 to compound MIC90 for ciprofloxacin-resistant Streptococcus pneumoniae; format: functional
[17] = Plasma protein binding in rat infected with gram-positive bacteria; format: ADME, cell-free; conditions: read-out: PPB (converted)
[18] = system: Streptococcus pneumoniae; assay: Antibacterial activity against erythromycin-resistant Streptococcus pneumoniae by broth microdilution method; format: functional, organism-based; in short: as §2
[19] = system: Staphylococcus epidermidis; assay: Antibacterial activity against methicillin-susceptible Staphylococcus epidermidis by broth microdilution method; format: functional
[20] = system: Streptococcus pneumoniae; assay: Antibacterial activity against Streptococcus pneumoniae isolate OC7189 assessed as log reduction in bacterial growth at 2 times MIC measured at 6 hrs by time-kill assay; format: functional; in short: as §3
[21] = system: Staphylococcus aureus; assay: Antibacterial activity against methicillin-resistant Staphylococcus aureus isolate OC11521 harboring gyrA S84L/S85P, parC E84G mutant gene by broth microdilution method; format: functional; in short: as §2
[22] = system: Proteus mirabilis; assay: Antibacterial activity against Proteus mirabilis by broth microdilution method; format: functional; in short: as §4
[23] = system: Staphylococcus aureus; assay: Antibacterial activity against methicillin-resistant Staphylococcus aureus isolate OC2838 assessed as log reduction in bacterial growth at 4 times MIC measured at 24 hrs by time-kill assay; format: functional
In short: (§5)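 Overnight MRSA cultures were diluted into fresh cation-adjusted Mueller-Hinton broth to about 5 × 10^6 CFU/ml. […] Samples were plated serially diluted on trypticase soy agar, and CFU were counted after 20-24 h at 37°C. Value is the log10 decrease at 24 h from the starting inoculum; detection limit 100 CFU.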

[24] = system: Streptococcus pneumoniae; assay: Antibacterial activity against multidrug resistant Streptococcus pneumoniae by broth microdilution method; format: functional, organism-based
In short: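 CLSI M07-A7 broth microdilution MIC in cation-adjusted Mueller-Hinton medium. For S. pneumoniae the medium was supplemented with 5% lysed horse blood. CLSI quality-control strains were included as appropriate.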

[25] = system: Streptococcus pneumoniae; assay: Antibacterial activity against Streptococcus pneumoniae isolate OC6608 assessed as log reduction in bacterial growth at 2 times MIC measured at 24 hrs by time-kill assay; format: functional; in short: as §3
[26] = system: Staphylococcus aureus; assay: Antibacterial activity against Staphylococcus aureus […] by broth microdilution method; format: functional; in short: as §2
[27] = system: Enterococcus faecium; assay: Antibacterial activity against Enterococcus faecium by broth microdilution method; format: functional; in short: as §4
[28] = system: Streptococcus pneumoniae; assay: Antibacterial activity against Streptococcus pneumoniae isolate OC5462 assessed as log reduction in bacterial growth at 4 times MIC measured at 24 hrs by time-kill assay; format: functional; in short: as §3
[29] = system: Streptococcus pneumoniae; assay: Antibacterial activity against Streptococcus pneumoniae isolate OC7348 assessed as log reduction in bacterial growth at 4 times MIC measured at 6 hrs by time-kill assay; format: functional; in short: as §3
[30] = system: Streptococcus pneumoniae; assay: Antibacterial activity against Streptococcus pneumoniae isolate OC6585 by broth microdilution method; format: functional; in short: as §2
[31] = system: Streptococcus pneumoniae; assay: Antibacterial activity against Streptococcus pneumoniae isolate OC7368 assessed as log reduction in bacterial growth at 2 times MIC measured at 24 hrs by time-kill assay; format: functional; in short: as §3
[32] = system: Streptococcus pneumoniae; assay: Antibacterial activity against Streptococcus pneumoniae isolate OC6585 assessed as log reduction in bacterial growth at 4 times MIC measured at 24 hrs by time-kill assay; format: functional; in short: as §3
[33] = system: Staphylococcus aureus; assay: Antibacterial activity against methicillin-resistant Staphylococcus aureus isolate OC2838 assessed as log reduction in bacterial growth at 2 times MIC measured at 24 hrs by time-kill assay; format: functional; in short: as §5
[34] = system: Staphylococcus aureus; assay: Antibacterial activity against methicillin-resistant Staphylococcus aureus isolate OC4222 harboring gyrA S84L and parC S80F mutant gene assessed as log reduction in bacterial growth at 2 times MIC measured at 24 hrs by time-kill assay; format: functional; in short: as §5
[35] = system: Streptococcus agalactiae; assay: Antibacterial activity against Streptococcus agalactiae by broth microdilution method; format: functional; in short: as §4
[36] = system: Escherichia coli; assay: Antibacterial activity against ciprofloxacin-susceptible, -intermediate Escherichia coli by broth microdilution method; format: functional
[37] = system: Staphylococcus aureus; assay: Antibacterial activity against methicillin-resistant Staphylococcus aureus isolate OC11696 assessed as log reduction in bacterial growth at 4 times MIC measured at 24 hrs by time-kill assay; format: functional; in short: as §5
[38] = system: Streptococcus pneumoniae; assay: Antibacterial activity against Streptococcus pneumoniae OC7453 harboring gyrA S81F mutant gene by agar dilution method; format: functional; in short: as §1

## COc1c(N2CCC/C(=C(\F)CN)C2)c(F)cc2c(=O)c(C(=O)O)cn(C3CC3)c12 [ACORAFLOXACIN]
[1]
  MIC: 0.12 µg/mL (≈ 0.286 µM)
[2]
  MIC: 0.015 µg/mL (≈ 0.0358 µM)
[3]
  MIC: 0.5 µg/mL (≈ 1.19 µM)
[4]
  deltalog10CFU/ml: 6.5
[5]
  pKa: 6.13
[6]
  MIC: 0.12 µg/mL (≈ 0.286 µM)
[7]
  MIC50: 2 µg/mL (≈ 4.77 µM)
  MIC90: 8 µg/mL (≈ 19.1 µM)
[8]
  Ratio: 16
[9]
  deltalog10CFU/ml: 3.9
[10]
  MIC: 0.25 µg/mL (≈ 0.596 µM)
[11]
  MIC50: 0.06 µg/mL (≈ 0.143 µM)
  MIC90: 0.5 µg/mL (≈ 1.19 µM)
[12]
  MIC: 0.12 µg/mL (≈ 0.286 µM)
[13]
  deltalog10CFU/ml: 7
[14]
  MIC50: 0.12 µg/mL (≈ 0.286 µM)
  MIC90: 0.25 µg/mL (≈ 0.596 µM)
[15]
  MIC50: 0.25 µg/mL (≈ 0.596 µM)
  MIC90: 0.25 µg/mL (≈ 0.596 µM)
[16]
  Ratio: 9
[17]
  fraction unbound: 0.44
[18]
  Activity: Active
[19]
  MIC50: 0.015 µg/mL (≈ 0.0358 µM)
  MIC90: 0.015 µg/mL (≈ 0.0358 µM)
[20]
  deltalog10CFU/ml: 4
[21]
  MIC: 1 µg/mL (≈ 2.38 µM)
[22]
  MIC50: 0.25 µg/mL (≈ 0.596 µM)
  MIC90: 0.5 µg/mL (≈ 1.19 µM)
[23]
  deltalog10CFU/ml: 4.5
[24]
  Activity: Active
[25]
  deltalog10CFU/ml: 5.8
[26]
  MIC50: 0.12 µg/mL (≈ 0.286 µM)
  MIC90: 0.25 µg/mL (≈ 0.596 µM)
[27]
  MIC50: 0.5 µg/mL (≈ 1.19 µM)
  MIC90: 4 µg/mL (≈ 9.54 µM)
[28]
  deltalog10CFU/ml: 6.8
[29]
  deltalog10CFU/ml: 3.6
[30]
  MIC: 0.25 µg/mL (≈ 0.596 µM)
[31]
  deltalog10CFU/ml: 7.2
[32]
  deltalog10CFU/ml: 6.6
[33]
  deltalog10CFU/ml: 4.1
[34]
  deltalog10CFU/ml: 5.9
[35]
  MIC50: 0.015 µg/mL (≈ 0.0358 µM)
  MIC90: 0.015 µg/mL (≈ 0.0358 µM)
[36]
  MIC50: 0.06 µg/mL (≈ 0.143 µM)
  MIC90: 0.25 µg/mL (≈ 0.596 µM)
[37]
  deltalog10CFU/ml: 6.5
[38]
  MIC: 0.03 µg/mL (≈ 0.0715 µM)
